We go through one compound from ChEMBL document CHEMBL4808182, “Discovery of the Soluble Guanylate Cyclase Activator Runcaciguat (BAY 1101042)” (J Med Chem, 2021).

Active and inactive are the calls of the source. No cut-off for these calls is given here.

Series [1] concerns Rattus norvegicus. The series can be described thus: Effect on tachycardia reflex in normotensive Wistar rat at 1 to 10 mg/kg, po by radiotelemetry. The following applies: dose 1-10 mg/kg. It is filed as functional, organism-based. The essentials: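 Conscious normotensive rats with telemetric implants received oral doses of 1, 3 or 10 mg/kg. Mean arterial pressure and heart rate were recorded continuously beyond 24 h.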

Series [2] can be described thus: Half life in Beagle dog at 0.3 mg/kg, iv measured up to 24 hrs by LC-MS analysis. It is filed as ADME, organism-based, Canis lupus familiaris. The conditions noted are these: in vivo.
Series [3] deals with Rattus norvegicus. The series can be described thus: In vivo activation of sGC in po dosed renin-transgenic rat carrying [RenTG(mRRen2)27] gene assessed as decrease in proteinuria pretreated with NO-synthase inhibitor L-NAME followed by compound administration twice daily for 21 days. In kind it is functional, organism-based. The conditions noted are these: dose 1-10 mg/kg, time 21.0 day. An outline of the steps:
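L-NAME-treated renin transgenic rats were dosed BID. At study end, protein-to-creatinine ratio (mg/mmol) came from urinary protein and creatinine. Creatinine clearance (mL/min) came from plasma and urinary creatinine plus urine volume.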

Series [4] deals with Coronary artery. The series can be described thus: Vasorelaxant activity in porcine coronary artery assessed as inhibition of U-46619-induced contractions. It is filed as functional, tissue-based. The conditions noted are these: Sus scrofa.
Series [5] can be described thus: Blood clearance in Beagle dog at 0.3 mg/kg, iv measured up to 24 hrs by LC-MS analysis. In kind it is ADME, organism-based, Canis lupus familiaris. The following applies: whole blood.
In series [6] the test system is Rattus norvegicus. Description: Effect on blood pressure in normotensive Wistar rat at 1 to 3 mg/kg, po by radiotelemetry. The following applies: dose 1-3 mg/kg. It is filed as functional, organism-based.
A short description of series [7]: Volume of distribution at steady state in Beagle dog at 0.3 mg/kg, iv measured up to 24 hrs by LC-MS analysis. In kind it is ADME, organism-based, Canis lupus familiaris. The following applies: in vivo, read-out: Vdss.
Series [8] deals with Aorta. Description: Vasorelaxant activity in Chinchilla rabbit aortic ring assessed as inhibition of phenylephrine-induced contractions. The following applies: Oryctolagus cuniculus. In kind it is functional, tissue-based.
Series [9] concerns Heart. Description: Reduction in coronary perfusion pressure in heart isolated from Wistar rat at highest concentration relative to control. In kind it is functional. Also noted: scale not given: the % may be the effect or the level left. An outline of the steps:
(§1)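 Rat hearts in Langendorff perfusion were exposed to 10 nM–10 μM. Coronary perfusion pressure, heart rate, LVDP and +dp/dt were recorded.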

Series [10] relates to Rattus norvegicus. Description: In vivo activation of sGC in Wistar rate assessed as decrease in blood pressure at 0.03 to 0.1 mg/kg, iv administered as bolus injection. It is filed as functional, organism-based. The following applies: dose 0.03-0.1 mg/kg. The essentials: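 Anaesthetized rats received an iv bolus of 0.03 or 0.1 mg/kg, with or without ODQ pretreatment. Blood pressure and heart rate were recorded over time.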

A short description of series [11]: Oral bioavailability in cynomolgus monkey at 0.1 mg/kg measured up to 24 hrs by LC-MS analysis. In kind it is ADME, organism-based, Macaca fascicularis. The following applies: in vivo.
Series [12] in a line: Oral bioavailability in Beagle dog at 0.1 mg/kg measured up to 24 hrs by LC-MS analysis. In kind it is ADME, organism-based, Canis lupus familiaris. The following applies: in vivo.
The test system of series [13] is Rattus norvegicus. The series can be described thus: In vivo activation of sGC in po dosed renin-transgenic rat carrying [RenTG(mRRen2)27] gene assessed as decrease in mortality pretreated with NO-synthase inhibitor L-NAME followed by compound administration twice daily for 21 days and measured on day 1, 8 and 15. It is filed as functional, organism-based. The following applies: dose 1-10 mg/kg, time 21.0 day. An outline of the steps: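 L-NAME-treated renin transgenic rats were dosed at 1, 3 or 10 mg/kg BID, with placebo controls (n = 24 placebo, 18 per dose). Mortality was recorded.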

Series [14] is described as follows: Activation of recombinant rat sGC expressed in CHO cells by luminescence assay. It is filed as cell-based. The following applies: CHO. An outline of the steps:
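Stable CHO reporter cell line overexpressing rat sGC; cGMP formation read as luminescence. EC50 from concentration–response. MEC taken as lowest concentration giving at least threefold increase in basal luminescence.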

Series [15] is filed under the species Rattus norvegicus. Description: Effect on heart rate in Wistar rat. It is filed as functional. An outline of the steps: as §1
Series [16] addresses T1, Guanylate cyclase soluble subunit alpha-1 (Rattus norvegicus) (UniProt P19686).
T1 sequence (whole entry): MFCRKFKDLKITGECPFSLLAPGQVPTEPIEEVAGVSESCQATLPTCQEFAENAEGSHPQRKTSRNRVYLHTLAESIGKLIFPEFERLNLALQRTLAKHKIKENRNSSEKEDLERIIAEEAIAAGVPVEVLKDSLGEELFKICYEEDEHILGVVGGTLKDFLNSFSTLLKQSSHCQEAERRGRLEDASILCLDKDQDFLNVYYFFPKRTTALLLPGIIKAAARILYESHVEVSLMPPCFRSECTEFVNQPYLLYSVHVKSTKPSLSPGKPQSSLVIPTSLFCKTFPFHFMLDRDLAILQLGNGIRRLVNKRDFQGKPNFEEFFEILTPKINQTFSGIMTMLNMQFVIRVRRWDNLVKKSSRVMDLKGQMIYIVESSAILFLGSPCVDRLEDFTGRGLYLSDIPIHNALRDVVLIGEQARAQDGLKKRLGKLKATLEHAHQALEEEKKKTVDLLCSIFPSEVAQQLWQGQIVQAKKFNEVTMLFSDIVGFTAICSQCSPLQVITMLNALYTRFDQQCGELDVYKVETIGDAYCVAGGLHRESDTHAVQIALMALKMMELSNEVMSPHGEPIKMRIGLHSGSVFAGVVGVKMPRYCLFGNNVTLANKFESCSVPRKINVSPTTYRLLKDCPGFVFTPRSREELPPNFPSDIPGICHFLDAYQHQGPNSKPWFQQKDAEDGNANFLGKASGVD
Description: Activation of recombinant rat sGC alpha1 subunit expressed in CHO cells assessed as induction of [32P-cGMP] formation by measuring fold change at 0.01 uM using alpha-[32P-GTP] as substrate measured after 6 mins by luminescence assay. The conditions noted are these: filed as activator. The essentials:
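Highly purified recombinant sGC enzyme was tested for stimulation of cGMP production across 0.01 to 100 μM of compound. The read-out was fold activation over basal enzyme activity. The method followed earlier published sGC stimulator/activator characterization.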

The species entered for series [17] is Rattus norvegicus. The series can be described thus: Effect on contractility in Wistar rat. It is filed as functional. An outline of the steps:
as §1

In general, half-life refers to how long it takes for the measured level to halve. In general, IC50 refers to the concentration needed to halve the response being measured. A word on the clearance: it is the volume of plasma or blood freed of the substance per unit of time. Usually bioavailability stands for dose-corrected exposure relative to a reference, in per cent. For orientation: EC50 means the midpoint of the concentration-response curve. Regarding `C[C@H]([C@H](C(=O)Nc1cc([C@@H](CC(=O)O)C2CC2)ccc1Cl)c1ccc(Cl)cc1)C(F)(F)F` [RUNCACIGUAT], the outcome in [1] was Active. The half-life in series [2] is 258 min. Moreover, the Activity result in series [3] was “Dose-Dependent Effect”; in series [9], 45%; in series [10] it was “Dose-Dependent Effect”; in series [13], “Dose-Dependent Effect”. For the same compound, the IC50 was found to be 137 nM in series [4] and 39 nM in series [8]. For the same compound, the clearance in series [5] was 23.3 mL/min/kg. Moreover, the result in [6], in [15] and in series [17] was inactive. The Vd in series [7] worked out at 2.8 L/kg. In addition, the bioavailability in [11] is 81%; in series [12] it was 48%. Moreover, the EC50 in [14] was 11.2 nM. For the same compound, in [16], the fold change (FC) is 2.6.
